The subject of test [1] is Influenza A virus. The test can be described thus: Antiviral activity against amantadine-resistant Influenza A virus A/WSN/33(H1N1) expressing M2 S31N mutant ion channel infected in MDCK cells assessed as protection against virus induced cytopathic effect after 48 hrs by microscopic analysis. Format: functional, organism-based, A/WSN/1933(H1N1). Summed up:
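MDCK cells were grown 24 h to a confluent monolayer and rinsed twice. They were infected with 100 TCID50 virus for 2 h at 37 °C in 5% CO2, and the inoculum was removed. Serial two-fold compound dilutions in DMEM with 1.5 µg/mL trypsin were added for 48 h at 34 °C in 5% CO2. CPE percentage was scored microscopically. IC50 came from non-linear regression, as the mean of 2–3 determinations.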

Test [2] concerns Influenza A virus. Put plainly: Antiviral activity against amantadine-resistant Influenza A virus A/WSN/33(H1N1) expressing M2 S31N mutant ion channel infected in MDCK cells assessed as cell viability after 48 hrs by MTT assay. It counts as functional, organism-based, A/WSN/1933(H1N1). The method in brief: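 Infected MDCK cells were given compound for 48 h, and the CPE-based result was confirmed by MTT viability. MTT was added from a 5 mg/mL stock for 4 h at 37 °C, stopped with DMSO, and read as absorbance at 490 nm. The 50% effective concentration was calculated by the Reed–Muench method, as the mean of 2–3 determinations.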

The test system of test [3] is Matrix protein 2 (Influenza A virus (A/Udorn/307/1972(H3N2))), P0DOF8 [S31N]. Put plainly: Inhibition of Influenza A virus M2 S31N mutant ion channel expressed in Xenopus oocytes at 100 uM after 2 mins by two-electrode voltage clamp assay. It counts as cell-based. The method in brief: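 A/M2 channel (S31N for line 7, wild type for line 9) was expressed in Xenopus oocytes and recorded by two-electrode voltage clamp. Compound was applied at 100 µM, and the percentage inhibition of channel current was taken after 2 min. Values are mean ± SD.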

Test [4] shares this test system. The test can be described thus: Inhibition of Influenza A virus M2 S31N mutant ion channel expressed in 293Trex cells at 100 uM after 2 mins by patch clamp assay. It counts as cell-based. A general note: In patch-clamp work, channel activity is measured electrically.

Molecules are shown by their SMILES.

A word on the IC50: it is the concentration needed to halve the response being measured. For the molecule `CCCCc1ncc(CN[C@@H]2C[C@@H]3C[C@H]([C@H]2C)C3(C)C)[nH]1`, the IC50 entry in test [1] is given as “Not Active”.
The same measure, in the same setting: the same measure for `CC(C)c1ncc(CN[C@@H]2C[C@@H]3C[C@H]([C@H]2C)C3(C)C)[nH]1`: “Not Active”; for `C[C@@H]1[C@H]2C[C@@H](C[C@H]1NCc1cncn1C)C2(C)C`: “Not Active”.
For the molecule `CCc1nc[nH]c1CN[C@@H]1C[C@@H]2C[C@H]([C@H]1C)C2(C)C`, the half-maximal inhibitory concentration (IC50) result in test [1] is “Not Active”.
The term inhibition denotes the relative decrease from the control value, in per cent. Low readings indicate a response near the control, high ones a response far below the control. For `CCCc1nc[nH]c1CN[C@@H]1C[C@@H]2C[C@H]([C@H]1C)C2(C)C`, the values for the 50% inhibitory concentration (IC50) in test [2] and in test [1] (read-out: IC50) were 7.3 µM and 3.4 µM, respectively. In addition, the inhibition in test [3] was 3.47%.
Turning to `C[C@@H]1[C@H]2C[C@@H](C[C@H]1NCc1cnc(C(C)(C)C)[nH]1)C2(C)C`, the half-maximal inhibitory concentration (IC50) amounted to 11.6 µM in test [2] and 9.7 µM in test [1] (read-out: IC50).
For `Cc1nc(C2CC2)[nH]c1CN[C@@H]1C[C@@H]2C[C@H]([C@H]1C)C2(C)C` the same measures were 21.4 µM and 9.4 µM.
Molecule `NC12CC3CC(CC(C3)C1)C2` [AMANTADINE] gave an inhibition in test [3] of 24.3%. For the same molecule, the IC50 in test [1] (read-out: IC50) is 337 µM.
Turning to `CCCc1nc(C2CC2)[nH]c1CN[C@@H]1C[C@@H]2C[C@H]([C@H]1C)C2(C)C`, the IC50 was determined as 9.7 µM in test [2] and 7.3 µM in test [1] (read-out: IC50).
`C[C@@H]1[C@H]2C[C@@H](C[C@H]1NCc1cnc(-c3cccs3)[nH]1)C2(C)C`: in test [1], the IC50 result was “Not Active”.
On the same count and under the same terms, the same measure for `C[C@@H]1[C@H]2C[C@@H](C[C@H]1NCc1[nH]cnc1-c1ccccc1)C2(C)C`: “Not Active”.
With `CCc1ncc(CN[C@@H]2C[C@@H]3C[C@H]([C@H]2C)C3(C)C)[nH]1`, the IC50 in test [1] (read-out: IC50) was determined as 9.5 µM.
As to `CCCc1nc(-c2ccccc2)[nH]c1CN[C@@H]1C[C@@H]2C[C@H]([C@H]1C)C2(C)C`, the IC50 worked out at 16.1 µM in test [2] and 12.3 µM in test [1] (read-out: IC50).
`CCc1nc(C)c(CN[C@@H]2C[C@@H]3C[C@H]([C@H]2C)C3(C)C)[nH]1` displayed an inhibition in test [3] of 1.73%. Besides, in test [1], the half-maximal inhibitory concentration (IC50) result was “Not Active”.
In the case of `C[C@@H]1[C@H]2C[C@@H](C[C@H]1NCc1[nH]cnc1C1CC1)C2(C)C`, in test [1], the half-inhibitory concentration (IC50) entry was “Not Active”.
For `Cc1nc(C(C)C)[nH]c1CN[C@@H]1C[C@@H]2C[C@H]([C@H]1C)C2(C)C`, the IC50 entry in test [1] is listed as “Not Active”.
Consider `C[C@@H]1[C@H]2C[C@@H](C[C@H]1NCc1cnc(C3CCCC3)[nH]1)C2(C)C`, for which the IC50 result in test [1] is recorded as “Not Active”.
Consider `C[C@@H]1[C@H]2C[C@@H](C[C@H]1NCc1cnc(C3CCCCC3)[nH]1)C2(C)C`, for which, in test [1], the IC50 result is “Not Active”.
As to `C[C@@H]1[C@H]2C[C@@H](C[C@H]1NCc1cnc(C3CC3)[nH]1)C2(C)C`, the concentration for half-maximal inhibition (IC50) in test [1] (read-out: IC50) was 29.4 µM.
Turning to `C[C@@H]1[C@H]2C[C@@H](C[C@H]1NCc1[nH]cnc1C(C)(C)C)C2(C)C`, the 50% inhibitory concentration (IC50) entry in test [1] is reported as “Not Active”.
With `CC(C)Cc1ncc(CN[C@@H]2C[C@@H]3C[C@H]([C@H]2C)C3(C)C)[nH]1`, the results for the IC50 in test [2] and in test [1] (read-out: IC50) were 18.6 µM and 8.9 µM, respectively.
For `C[C@@H]1[C@H]2C[C@@H](C[C@H]1NCc1cnc(-c3ccccc3)[nH]1)C2(C)C` the same measures were 11 µM and 9 µM.
`Cc1nc[nH]c1CN[C@@H]1C[C@@H]2C[C@H]([C@H]1C)C2(C)C` yielded an inhibition in test [4] of 27%. Moreover, the concentration for half-maximal inhibition (IC50) in test [1] (read-out: IC50) came out at 95.5 µM.
As for `CCCc1nc(C(C)C)[nH]c1CN[C@@H]1C[C@@H]2C[C@H]([C@H]1C)C2(C)C`, the IC50 in test [2] turned out to be 11.3 µM; in test [1] (read-out: IC50) it was 8.8 µM.
As for `Cc1ncc(CN[C@@H]2C[C@@H]3C[C@H]([C@H]2C)C3(C)C)[nH]1`, in test [1], the 50% inhibitory concentration (IC50) result is listed as “Not Active”.

Source of the values: ChEMBL document CHEMBL3763156, “Imidazole-based pinanamine derivatives: Discovery of dual inhibitors of the wild-type and drug-resistant mutant of the influenza A virus” (Eur J Med Chem, 2016).
